Measured values: ChEMBL document CHEMBL1649125, “Efficacy of the novel diamidine compound 2,5-Bis(4-amidinophenyl)- furan-bis-O-Methlylamidoxime (Pafuramidine, DB289) against Trypanosoma brucei rhodesiense infection in vervet monkeys after oral administration” (2009)
Activity calls are given as the source filed them. The rule behind the calls is not given here.

Legend:
[1] = system: Trypanosoma brucei rhodesiense; test: Antitrypanosomal activity against Trypanosoma brucei rhodesiense infected in vervet monkey 485 assessed as time to detect CSF parasitosis at 1 mg/kg, po administered on day 7 post infection for 5 days measured after 14 to 21 days by microscopy; assay type: functional
How it was run: (§1)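 Trypanosomes and white cells in free-flowing CSF were counted by hemocytometer. Negative CSF was centrifuged and re-examined. Samples still negative were inoculated at 0.2 ml intraperitoneally into two mice each. Drug was given once daily by oral gavage: 5 days from day 7 p.i., or 10 days from day 28 p.i.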

[2] = system: Trypanosoma brucei rhodesiense; test: Antitrypanosomal activity against Trypanosoma brucei rhodesiense infected in vervet monkey assessed as body weight change at 1 mg/kg, po administered on day 7 post infection for 5 days; assay type: functional
How it was run: (§2)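 Body weight change is given as percent of the mean preinfection weight (n=3 per group). It was recorded at day 0 p.t., day 28 p.t. and end point. Oral gavage was once daily: 5 days from day 7 p.i., or 10 days from day 28 p.i.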

[3] = system: Trypanosoma brucei rhodesiense; test: Antitrypanosomal activity against Trypanosoma brucei rhodesiense infected in vervet monkey 486 assessed as cure from infection at 10 mg/kg, po administered on day 7 post infection for 5 days; assay type: functional, organism-based; set-up: dose 10 mg/kg
How it was run: (§3)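 Vervet monkeys (n=3 per group), infected with T. b. rhodesiense KETRI 2537. Dosed by oral gavage with a suspension once daily for 5 consecutive days from day 7 p.i. Cure meant no trypanosomes over 180 days p.t. in blood (wet film, HCT) or CSF (hemocytometer, centrifugation), with mouse subinoculation of negative samples.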

[4] = system: Trypanosoma brucei rhodesiense; test: Antitrypanosomal activity against Trypanosoma brucei rhodesiense infected in vervet monkey assessed as change in packed cell volume at 10 mg/kg, po administered on day 14 post infection for 5 days measured on day 28 post treatment; assay type: functional
[5] = system: Trypanosoma brucei rhodesiense; test: Antitrypanosomal activity against Trypanosoma brucei rhodesiense infected in vervet monkey assessed as change in packed cell volume at 3 mg/kg, po administered on day 7 post infection for 5 days measured on day 28 post treatment; assay type: functional
How it was run: (§4)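 Vervet monkeys, three per group, were infected intravenously with T. b. rhodesiense KETRI 2537. From day 7 p.i., a drug suspension was given by oral gavage once daily for 5 consecutive days. Packed cell volume was expressed as % change from the group's mean preinfection value. PCV was read at day 0 p.t., day 28 p.t. and endpoint, with follow-up to 180 days p.t.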

[6] = system: Trypanosoma brucei rhodesiense; test: Antitrypanosomal activity against Trypanosoma brucei rhodesiense infected in vervet monkey assessed as change in packed cell volume at 10 mg/kg, po administered on day 28 post infection for 10 days; assay type: functional
How it was run: (§5)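 Three vervet monkeys were infected intravenously with T. b. rhodesiense KETRI 2537 and treated in late-stage disease. From day 28 p.i., a drug suspension was given by oral gavage once daily for 10 consecutive days. PCV was reported as % change from the mean preinfection value at day 0 p.t., day 28 p.t. and endpoint. Monitoring continued up to 180 days p.t.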

[7] = system: Trypanosoma brucei rhodesiense; test: Antitrypanosomal activity against Trypanosoma brucei rhodesiense infected in vervet monkey 482 assessed as time to detect parasitemia in wet films of blood at 3 mg/kg, po administered on day 7 post infection for 5 days by hematocrit centrifugation technique; assay type: functional
How it was run: (§6)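 Parasitemia was monitored from 3 days p.i. in ear-prick or inguinal venous blood. Methods were wet-film microscopy (detection limit 10^5 trypanosomes/ml) and hematocrit centrifugation technique (detection limit 10^3 trypanosomes/ml). Drug was given once daily by oral gavage: 5 days from day 7 p.i., or 10 days from day 28 p.i.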

[8] = system: Trypanosoma brucei rhodesiense; test: Antitrypanosomal activity against Trypanosoma brucei rhodesiense infected in vervet monkey 471 assessed as time to detect parasitemia at 10 mg/kg, po administered on day 14 post infection for 5 days; assay type: functional
[9] = system: Trypanosoma brucei rhodesiense; test: Antitrypanosomal activity against Trypanosoma brucei rhodesiense infected in vervet monkey 471 assessed as time to detect CSF parasitosis at 10 mg/kg, po administered on day 14 post infection for 5 days measured after 7 to 14 days; assay type: functional, organism-based; set-up: dose 10 mg/kg
[10] = system: Trypanosoma brucei rhodesiense; test: Antitrypanosomal activity against Trypanosoma brucei rhodesiense infected in vervet monkey 471 assessed as time to detect CSF parasitosis at 10 mg/kg, po administered on day 14 post infection for 5 days measured after 14 to 21 days by microscopy; assay type: functional, organism-based; set-up: dose 10 mg/kg
[11] = system: Trypanosoma brucei rhodesiense; test: Antitrypanosomal activity against Trypanosoma brucei rhodesiense infected in vervet monkey 501 assessed as time to detect parasitemia at 10 mg/kg, po administered on day 28 post infection for 10 days; assay type: functional; how it was run: as §6
[12] = system: Trypanosoma brucei rhodesiense; test: Antitrypanosomal activity against Trypanosoma brucei rhodesiense infected in vervet monkey assessed as body weight change at 3 mg/kg, po administered on day 7 post infection for 5 days; assay type: functional; how it was run: as §2
[13] = system: Trypanosoma brucei rhodesiense; test: Antitrypanosomal activity against Trypanosoma brucei rhodesiense infected in vervet monkey 482 assessed as time to detect parasitemia at 3 mg/kg, po administered on day 7 post infection for 5 days; assay type: functional; how it was run: as §6
[14] = system: Trypanosoma brucei rhodesiense; test: Antitrypanosomal activity against Trypanosoma brucei rhodesiense infected in vervet monkey 484 assessed as time to detect CSF parasitosis at 1 mg/kg, po administered on day 7 post infection for 5 days measured after 7 to 14 days; assay type: functional; how it was run: as §1
[15] = system: Trypanosoma brucei rhodesiense; test: Antitrypanosomal activity against Trypanosoma brucei rhodesiense infected in vervet monkey 454 assessed as cure from infection at 10 mg/kg, po administered on day 7 post infection for 5 days; assay type: functional, organism-based; set-up: dose 10 mg/kg; how it was run: as §3
[16] = system: Trypanosoma brucei rhodesiense; test: Antitrypanosomal activity against Trypanosoma brucei rhodesiense infected in vervet monkey 483 assessed as time to detect CSF parasitosis at 3 mg/kg, po administered on day 7 post infection for 5 days measured after 7 to 14 days; assay type: functional; how it was run: as §1
[17] = system: Trypanosoma brucei rhodesiense; test: Antimicrobial activity against Trypanosoma brucei rhodesiense infected in vervet monkeys assessed as cure from infection at 10 mg/kg, po administered for 10 days
[18] = system: Trypanosoma brucei rhodesiense; test: Antitrypanosomal activity against Trypanosoma brucei rhodesiense infected in vervet monkey 520 assessed as time to detect CSF parasitosis at 10 mg/kg, po administered on day 28 post infection for 10 days measured after 7 to 14 days; assay type: functional; how it was run: as §1
[19] = system: Trypanosoma brucei rhodesiense; test: Antitrypanosomal activity against Trypanosoma brucei rhodesiense infected in vervet monkey assessed as change in packed cell volume at 10 mg/kg, po administered on day 7 post infection for 5 days; assay type: functional; how it was run: as §4
[20] = system: Trypanosoma brucei rhodesiense; test: Antitrypanosomal activity against Trypanosoma brucei rhodesiense infected in vervet monkey assessed as body weight change at 3 mg/kg, po administered on day 7 post infection for 5 days measured on day 28 post treatment; assay type: functional; how it was run: as §2
[21] = system: Trypanosoma brucei rhodesiense; test: Antimicrobial activity against Trypanosoma brucei rhodesiense infected in vervet monkeys assessed as cure from infection at 1 mg/kg, po administered on day 7 post infection for 5 days; assay type: functional, organism-based; set-up: dose 1 mg/kg; how it was run: as §3
[22] = system: Trypanosoma brucei rhodesiense; test: Antitrypanosomal activity against Trypanosoma brucei rhodesiense infected in vervet monkey 484 assessed as time to detect parasitemia at 1 mg/kg, po administered on day 7 post infection for 5 days; assay type: functional, organism-based; set-up: dose 1 mg/kg; how it was run: as §6
[23] = system: Trypanosoma brucei rhodesiense; test: Antitrypanosomal activity against Trypanosoma brucei rhodesiense infected in vervet monkey 471 assessed as time to detect parasitemia in wet films of blood at 10 mg/kg, po administered on day 14 post infection for 5 days by hematocrit centrifugation technique
[24] = system: Trypanosoma brucei rhodesiense; test: Antitrypanosomal activity against Trypanosoma brucei rhodesiense infected in vervet monkey 463 assessed as time to detect CSF parasitosis at 1 mg/kg, po administered on day 7 post infection for 5 days measured after 14 to 21 days by microscopy; assay type: functional, organism-based; set-up: dose 1 mg/kg; how it was run: as §1
[25] = system: Trypanosoma brucei rhodesiense; test: Antitrypanosomal activity against Trypanosoma brucei rhodesiense infected in vervet monkey assessed as change in packed cell volume at 10 mg/kg, po administered on day 28 post infection for 10 days measured on day 28 post treatment; assay type: functional; how it was run: as §5

CONC(=N)c1ccc(-c2ccc(-c3ccc(C(=N)NOC)cc3)o2)cc1 [PAFURAMIDINE]
Time [1]: 21 days | Activity [2]: -2.2% | Time [3]: Active | Activity [4]: -13.5% | Activity [5]: -2.9% | Activity [6]: -41.3% | Time [7]: 79 days | Time [8]: 56 days | Time [9]: inactive | Time [10]: inactive | Time [11]: 56 days | Activity [12]: -5% | Time [13]: 55 days | Time [14]: 7 days | Time [15]: Active | Time [16]: 69 days | Activity [17]: inactive | Time [18]: 119 days | Activity [19]: -5.8% | Activity [20]: -6.6% | Activity [21]: inactive | Time [22]: inactive | Time [23]: 87 days | Time [24]: inactive | Activity [25]: -9.1%
